Assay results published in ChEMBL document CHEMBL1122854, “Novel bis[1,6-dihydro-6,6-dimethyl-1,3,5-triazine-2,4-diamines] as antitrypanosomal agents” (1985).

system: Mus musculus; assay: Antitrypanosomal activity was evaluated against Trypanosoma rhodesiense infections in mice, at dose 13 mg/kg, administered subcutaneously;Cures; type: functional; conditions: route subcutaneous
Method in brief: (§1)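 IUR/HA Swiss mice (six weeks old, 30-32 g) infected i.p. with Wellcome CT strain T. rhodesiense. A single subcutaneous dose in peanut oil was given about 2 h after inoculation, with five mice per dose level. Positive control was stilbamidine or 2-hydroxystilbamidine isethionate at 40 mg/kg. Deaths before day 4 were scored toxic, and 30-day survivors cured.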

Row | Compound | Cures
1 | COc1cc(-c2ccc(N3C(N)=NC(N)=NC3(C)C)c(OC)c2)ccc1N1C(N)=NC(N)=NC1(C)C.Cl.Cl | 3

system: Mus musculus; assay: Antitrypanosomal activity was evaluated against Trypanosoma rhodesiense infections in mice, at dose 212 mg/kg, administered subcutaneously;Cures; type: functional; conditions: route subcutaneous; method in brief: as §1

Row | Compound | Cures
2 | COc1cc(-c2ccc(N3C(N)=NC(N)=NC3(C)C)c(OC)c2)ccc1N1C(N)=NC(N)=NC1(C)C.Cl.Cl | 2
3 | Cl.Cl.NC1=NC2(CCCCC2)N(c2ccc(CCc3ccc(N4C(N)=NC(N)=NC45CCCCC5)cc3)cc2)C(N)=N1 | 3

system: Mus musculus; assay: Antitrypanosomal activity was evaluated against Trypanosoma rhodesiense infections in mice, at dose 26 mg/kg, administered subcutaneously;Cures; type: functional; conditions: route subcutaneous; method in brief: as §1

Row | Compound | Cures
4 | CC1(C)N=C(N)N=C(N)N1c1ccc(NC(=O)Nc2ccc(N3C(N)=NC(N)=NC3(C)C)cc2)cc1.Cl.Cl | 1
5 | COc1cc(-c2ccc(N3C(N)=NC(N)=NC3(C)C)c(OC)c2)ccc1N1C(N)=NC(N)=NC1(C)C.Cl.Cl | 4
6 | Cl.Cl.NC1=NC2(CCCCC2)N(c2ccc(CCc3ccc(N4C(N)=NC(N)=NC45CCCCC5)cc3)cc2)C(N)=N1 | 2

system: Mus musculus; assay: Antitrypanosomal activity was evaluated against Trypanosoma rhodesiense infections in mice, at dose 106 mg/kg, administered subcutaneously;Cures; type: functional; conditions: route subcutaneous; method in brief: as §1

Row | Compound | Cures
7 | COc1cc(-c2ccc(N3C(N)=NC(N)=NC3(C)C)c(OC)c2)ccc1N1C(N)=NC(N)=NC1(C)C.Cl.Cl | 2
8 | Cl.Cl.NC1=NC2(CCCCC2)N(c2ccc(CCc3ccc(N4C(N)=NC(N)=NC45CCCCC5)cc3)cc2)C(N)=N1 | 3

system: Mus musculus; assay: Antitrypanosomal activity was evaluated against Trypanosoma rhodesiense infections in mice, at dose 6.6 mg/kg, administered subcutaneously;Cures; type: functional; conditions: route subcutaneous; method in brief: as §1

Row | Compound | Cures
9 | COc1cc(-c2ccc(N3C(N)=NC(N)=NC3(C)C)c(OC)c2)ccc1N1C(N)=NC(N)=NC1(C)C.Cl.Cl | 3

system: Mus musculus; assay: Antitrypanosomal activity was evaluated against Trypanosoma rhodesiense infections in mice, at dose 424 mg/kg, administered subcutaneously;Cures; type: functional; conditions: route subcutaneous; method in brief: as §1

Row | Compound | Cures
10 | Cl.Cl.NC1=NC2(CCCCC2)N(c2ccc(CCc3ccc(N4C(N)=NC(N)=NC45CCCCC5)cc3)cc2)C(N)=N1 | 4

system: Mus musculus; assay: Antitrypanosomal activity was evaluated against Trypanosoma rhodesiense infections in mice, at dose 53 mg/kg, administered subcutaneously;Cures; type: functional; conditions: route subcutaneous; method in brief: as §1

Row | Compound | Cures
11 | COc1cc(-c2ccc(N3C(N)=NC(N)=NC3(C)C)c(OC)c2)ccc1N1C(N)=NC(N)=NC1(C)C.Cl.Cl | 3
12 | Cl.Cl.NC1=NC2(CCCCC2)N(c2ccc(CCc3ccc(N4C(N)=NC(N)=NC45CCCCC5)cc3)cc2)C(N)=N1 | 2

system: Trypanosoma brucei rhodesiense; assay: Antitrypanosomal activity was evaluated against Trypanosoma rhodesiense infections in mice, at dose 26 mg/kg, administered subcutaneously;Toxic; type: functional; conditions: route subcutaneous; method in brief: as §1

Row | Compound | Toxic
13 | CC1(C)N=C(N)N=C(N)N1c1ccc(Sc2ccc(N3C(N)=NC(N)=NC3(C)C)cc2)cc1.Cl.Cl | 1
14 | CC1(C)N=C(N)N=C(N)N1c1ccc(NC(=O)Nc2ccc(N3C(N)=NC(N)=NC3(C)C)cc2)cc1.Cl.Cl | 1
15 | Cc1ccc(NC(=O)Nc2ccc(C)c(N3C(N)=NC(N)=NC3(C)C)c2)cc1N1C(N)=NC(N)=NC1(C)C.Cl.Cl | 2
16 | CC1(C)N=C(N)N=C(N)N1c1ccc(OCCOc2ccc(N3C(N)=NC(N)=NC3(C)C)cc2)cc1.Cl.Cl | 4
17 | CC(C)(c1ccc(N2C(N)=NC(N)=NC2(C)C)cc1)c1ccc(N2C(N)=NC(N)=NC2(C)C)cc1.Cl.Cl | 1

system: Trypanosoma brucei rhodesiense; assay: Antitrypanosomal activity against Trypanosoma rhodesiense infections in mice, 424 mg/kg administered subcutaneously; type: functional; conditions: route subcutaneous; method in brief: as §1

Row | Compound | Toxic
18 | CC1(C)N=C(N)N=C(N)N1c1ccc(Sc2ccc(N3C(N)=NC(N)=NC3(C)C)cc2)cc1.Cl.Cl | 5
19 | CC1(C)N=C(N)N=C(N)N1c1ccc(NC(=O)Nc2ccc(N3C(N)=NC(N)=NC3(C)C)cc2)cc1.Cl.Cl | 5
20 | COc1cc(-c2ccc(N3C(N)=NC(N)=NC3(C)C)c(OC)c2)ccc1N1C(N)=NC(N)=NC1(C)C.Cl.Cl | 5
21 | Cc1ccc(NC(=O)Nc2ccc(C)c(N3C(N)=NC(N)=NC3(C)C)c2)cc1N1C(N)=NC(N)=NC1(C)C.Cl.Cl | 5
22 | CC1(C)N=C(N)N=C(N)N1c1ccc(OCCOc2ccc(N3C(N)=NC(N)=NC3(C)C)cc2)cc1.Cl.Cl | 5
23 | CC(C)(c1ccc(N2C(N)=NC(N)=NC2(C)C)cc1)c1ccc(N2C(N)=NC(N)=NC2(C)C)cc1.Cl.Cl | 5

system: Trypanosoma brucei rhodesiense; assay: Antitrypanosomal activity was evaluated against Trypanosoma rhodesiense infections in mice, at dose 424 mg/kg, administered subcutaneously;Toxic; type: functional; conditions: route subcutaneous; method in brief: as §1

Row | Compound | Toxic
24 | Cl.Cl.NC1=NC2(CCCCC2)N(c2ccc(CCc3ccc(N4C(N)=NC(N)=NC45CCCCC5)cc3)cc2)C(N)=N1 | 1

system: Mus musculus; assay: (§2) Antitrypanosomal activity was evaluated against Trypanosoma rhodesiense infections in mice, at dose 53 mg/kg, administered subcutaneously; type: functional; conditions: route subcutaneous; method in brief: as §1

Row | Compound | Toxic
25 | CC1(C)N=C(N)N=C(N)N1c1ccc(NC(=O)Nc2ccc(N3C(N)=NC(N)=NC3(C)C)cc2)cc1.Cl.Cl | 5

system: Mus musculus; assay: Antitrypanosomal activity was evaluated against Trypanosoma rhodesiense infections in mice, at dose 13 mg/kg, administered subcutaneously;Toxic; type: functional; conditions: route subcutaneous; method in brief: as §1

Row | Compound | Toxic
26 | CC(C)(c1ccc(N2C(N)=NC(N)=NC2(C)C)cc1)c1ccc(N2C(N)=NC(N)=NC2(C)C)cc1.Cl.Cl | 1

system: Trypanosoma brucei rhodesiense; assay: Antitrypanosomal activity was evaluated against Trypanosoma rhodesiense infections in mice, at dose 106 mg/kg, administered subcutaneously; type: functional; conditions: route subcutaneous; method in brief: as §1

Row | Compound | Toxic
27 | CC1(C)N=C(N)N=C(N)N1c1ccc(Sc2ccc(N3C(N)=NC(N)=NC3(C)C)cc2)cc1.Cl.Cl | 5
28 | CC1(C)N=C(N)N=C(N)N1c1ccc(NC(=O)Nc2ccc(N3C(N)=NC(N)=NC3(C)C)cc2)cc1.Cl.Cl | 5
29 | CC1(C)N=C(N)N=C(N)N1c1ccc(OCCOc2ccc(N3C(N)=NC(N)=NC3(C)C)cc2)cc1.Cl.Cl | 5

system: Trypanosoma brucei rhodesiense; assay: Antitrypanosomal activity was evaluated against Trypanosoma rhodesiense infections in mice, at dose 106 mg/kg, administered subcutaneously;Toxic; type: functional; conditions: route subcutaneous; method in brief: as §1

Row | Compound | Toxic
30 | Cc1ccc(NC(=O)Nc2ccc(C)c(N3C(N)=NC(N)=NC3(C)C)c2)cc1N1C(N)=NC(N)=NC1(C)C.Cl.Cl | 2
31 | CC(C)(c1ccc(N2C(N)=NC(N)=NC2(C)C)cc1)c1ccc(N2C(N)=NC(N)=NC2(C)C)cc1.Cl.Cl | 2

system: Mus musculus; assay: Antitrypanosomal activity was evaluated against Trypanosoma rhodesiense infections in mice, at dose 212 mg/kg, administered subcutaneously;Toxic; type: functional; conditions: route subcutaneous; method in brief: as §1

Row | Compound | Toxic
32 | Cl.Cl.NC1=NC2(CCCCC2)N(c2ccc(CCc3ccc(N4C(N)=NC(N)=NC45CCCCC5)cc3)cc2)C(N)=N1 | 1

system: Trypanosoma brucei rhodesiense; assay: Antitrypanosomal activity was evaluated against Trypanosoma rhodesiense infections in mice, at dose 1.6 mg/kg, administered subcutaneously; type: functional; conditions: route subcutaneous
Method in brief: (§3)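 Six-week-old IUR/HA Swiss mice (30-32 g), 5 per dose, infected ip with 0.5 mL of a 1:50 000 dilution of heparinized heart blood from donor mice infected 3 days before (Wellcome CT strain). Single sc dose in peanut oil about 2 h post-inoculation. Deaths before day 4 counted toxic. ΔMST versus untreated controls; survivors at 30 days counted cured.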

Row | Compound | Delta MST [days]
33 | COc1cc(-c2ccc(N3C(N)=NC(N)=NC3(C)C)c(OC)c2)ccc1N1C(N)=NC(N)=NC1(C)C.Cl.Cl | 2.2
34 | CC1(C)N=C(N)N=C(N)N1c1ccc(OCCOc2ccc(N3C(N)=NC(N)=NC3(C)C)cc2)cc1.Cl.Cl | 2.8

system: Trypanosoma brucei rhodesiense; assay: Antitrypanosomal activity against Trypanosoma rhodesiense infections in mice, 106 mg/kg administered subcutaneously; type: functional; conditions: route subcutaneous; method in brief: as §3

Row | Compound | Delta MST [days]
35 | COc1cc(-c2ccc(N3C(N)=NC(N)=NC3(C)C)c(OC)c2)ccc1N1C(N)=NC(N)=NC1(C)C.Cl.Cl | 11.2
36 | Cc1ccc(NC(=O)Nc2ccc(C)c(N3C(N)=NC(N)=NC3(C)C)c2)cc1N1C(N)=NC(N)=NC1(C)C.Cl.Cl | 0
37 | Cl.Cl.NC1=NC2(CCCCC2)N(c2ccc(CCc3ccc(N4C(N)=NC(N)=NC45CCCCC5)cc3)cc2)C(N)=N1 | 12
38 | CC(C)(c1ccc(N2C(N)=NC(N)=NC2(C)C)cc1)c1ccc(N2C(N)=NC(N)=NC2(C)C)cc1.Cl.Cl | 1.8

system: Trypanosoma brucei rhodesiense; assay: Antitrypanosomal activity was evaluated against Trypanosoma rhodesiense infections in mice, at dose 212 mg/kg, administered subcutaneously; type: functional; conditions: route subcutaneous; method in brief: as §3

Row | Compound | Delta MST [days]
39 | COc1cc(-c2ccc(N3C(N)=NC(N)=NC3(C)C)c(OC)c2)ccc1N1C(N)=NC(N)=NC1(C)C.Cl.Cl | 3.2
40 | Cl.Cl.NC1=NC2(CCCCC2)N(c2ccc(CCc3ccc(N4C(N)=NC(N)=NC45CCCCC5)cc3)cc2)C(N)=N1 | 11

system: Trypanosoma brucei rhodesiense; assay: Anti-trypanosomal activity against Trypanosoma rhodesiense infections in mice, 26 mg/kg administered subcutaneously; type: functional; conditions: route subcutaneous; method in brief: as §3

Row | Compound | Delta MST [days]
41 | CC1(C)N=C(N)N=C(N)N1c1ccc(Sc2ccc(N3C(N)=NC(N)=NC3(C)C)cc2)cc1.Cl.Cl | 2.7
42 | COc1cc(-c2ccc(N3C(N)=NC(N)=NC3(C)C)c(OC)c2)ccc1N1C(N)=NC(N)=NC1(C)C.Cl.Cl | 8.9
43 | Cc1ccc(NC(=O)Nc2ccc(C)c(N3C(N)=NC(N)=NC3(C)C)c2)cc1N1C(N)=NC(N)=NC1(C)C.Cl.Cl | 0
44 | Cl.Cl.NC1=NC2(CCCCC2)N(c2ccc(CCc3ccc(N4C(N)=NC(N)=NC45CCCCC5)cc3)cc2)C(N)=N1 | 1.3
45 | CC1(C)N=C(N)N=C(N)N1c1ccc(OCCOc2ccc(N3C(N)=NC(N)=NC3(C)C)cc2)cc1.Cl.Cl | 8.9
46 | CC(C)(c1ccc(N2C(N)=NC(N)=NC2(C)C)cc1)c1ccc(N2C(N)=NC(N)=NC2(C)C)cc1.Cl.Cl | 1.3

system: Trypanosoma brucei rhodesiense; assay: Antitrypanosomal activity against Trypanosoma rhodesiense infections in mice, 3.3 mg/kg administered subcutaneously; type: functional; conditions: route subcutaneous; method in brief: as §3

Row | Compound | Delta MST [days]
47 | CC1(C)N=C(N)N=C(N)N1c1ccc(Sc2ccc(N3C(N)=NC(N)=NC3(C)C)cc2)cc1.Cl.Cl | 0.6
48 | COc1cc(-c2ccc(N3C(N)=NC(N)=NC3(C)C)c(OC)c2)ccc1N1C(N)=NC(N)=NC1(C)C.Cl.Cl | 7.2
49 | CC1(C)N=C(N)N=C(N)N1c1ccc(OCCOc2ccc(N3C(N)=NC(N)=NC3(C)C)cc2)cc1.Cl.Cl | 1

system: Trypanosoma brucei rhodesiense; assay: Antitrypanosomal activity against Trypanosoma rhodesiense infections in mice, 6.6 mg/kg administered subcutaneously; type: functional; conditions: route subcutaneous; method in brief: as §3

Row | Compound | Delta MST [days]
50 | CC1(C)N=C(N)N=C(N)N1c1ccc(Sc2ccc(N3C(N)=NC(N)=NC3(C)C)cc2)cc1.Cl.Cl | 0.6
51 | COc1cc(-c2ccc(N3C(N)=NC(N)=NC3(C)C)c(OC)c2)ccc1N1C(N)=NC(N)=NC1(C)C.Cl.Cl | 13.5
52 | CC1(C)N=C(N)N=C(N)N1c1ccc(OCCOc2ccc(N3C(N)=NC(N)=NC3(C)C)cc2)cc1.Cl.Cl | 2.6
53 | CC(C)(c1ccc(N2C(N)=NC(N)=NC2(C)C)cc1)c1ccc(N2C(N)=NC(N)=NC2(C)C)cc1.Cl.Cl | 0.9

system: Trypanosoma brucei rhodesiense; assay: as §2; type: functional; conditions: route subcutaneous; method in brief: as §3

Row | Compound | Delta MST [days]
54 | COc1cc(-c2ccc(N3C(N)=NC(N)=NC3(C)C)c(OC)c2)ccc1N1C(N)=NC(N)=NC1(C)C.Cl.Cl | 4.9
55 | Cl.Cl.NC1=NC2(CCCCC2)N(c2ccc(CCc3ccc(N4C(N)=NC(N)=NC45CCCCC5)cc3)cc2)C(N)=N1 | 9
